The source made the active and inactive calls. The rule behind the calls is not given here.
Experiments:
[1] = target: T1, Androgen receptor (Rattus norvegicus) (UniProt P15207); assay: Binding affinity to rat androgen receptor ligand binding domain by competitive fluorescence polarization assay
T1 sequence (whole entry): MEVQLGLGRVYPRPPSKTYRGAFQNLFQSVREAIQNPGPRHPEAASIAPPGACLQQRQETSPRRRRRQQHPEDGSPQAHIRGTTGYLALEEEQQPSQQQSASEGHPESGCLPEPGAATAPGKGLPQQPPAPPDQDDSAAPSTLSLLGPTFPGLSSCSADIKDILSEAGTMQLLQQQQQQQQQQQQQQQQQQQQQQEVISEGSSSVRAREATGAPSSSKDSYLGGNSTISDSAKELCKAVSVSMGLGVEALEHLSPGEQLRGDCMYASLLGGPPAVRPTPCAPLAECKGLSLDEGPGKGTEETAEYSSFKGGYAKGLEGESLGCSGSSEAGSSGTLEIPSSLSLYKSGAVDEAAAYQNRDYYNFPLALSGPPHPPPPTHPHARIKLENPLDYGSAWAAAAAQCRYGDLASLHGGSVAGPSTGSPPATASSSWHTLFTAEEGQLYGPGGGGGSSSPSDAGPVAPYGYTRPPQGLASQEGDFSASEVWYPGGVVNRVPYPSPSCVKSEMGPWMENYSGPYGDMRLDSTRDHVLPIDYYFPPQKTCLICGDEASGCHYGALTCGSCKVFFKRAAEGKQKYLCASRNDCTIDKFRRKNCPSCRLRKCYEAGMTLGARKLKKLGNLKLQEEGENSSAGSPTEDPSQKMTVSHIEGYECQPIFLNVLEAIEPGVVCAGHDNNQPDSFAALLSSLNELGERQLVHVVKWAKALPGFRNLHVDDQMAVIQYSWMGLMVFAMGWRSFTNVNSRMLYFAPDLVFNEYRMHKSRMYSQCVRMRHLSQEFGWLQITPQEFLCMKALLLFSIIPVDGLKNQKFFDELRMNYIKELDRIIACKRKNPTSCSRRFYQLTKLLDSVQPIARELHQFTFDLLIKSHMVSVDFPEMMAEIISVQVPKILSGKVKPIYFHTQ
How it was run: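 Competitive fluorescence polarization with the PolarScreen AR competitor kit, measuring displacement of a fluorescent tracer from the AR-LBD. Polarization was normalized to DMSO vehicle, which sets the maximum. Tracer without receptor sets the minimum, and DHT served as positive control. Average ± sd of experiments in triplicate.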

PC-3 [2] = assay: Activity in human PC3 cells expressing androgen receptor H874Y mutant assessed as ARE-dependent transactivation at 1 uM after 24 hrs by luciferase reporter gene assay in absence of DHT; format: cell-based
How it was run: (§1)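 PC-3 cells, which lack endogenous AR, transiently transfected with plasmids expressing human AR (WT, T877A, W741C or H874Y) plus an ARE-driven MMTV-luc reporter. Cells were treated with or without 0.1 nM DHT. Firefly luciferase was standardized to a Renilla control and normalized to the 0.1 nM DHT signal. Mean ± sd.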

[3] = Cytotoxicity against human C4-2B cells after 72 hrs by MTT assay; format: functional, cell-based; details: LNCaP C4-2B
PC-3 [4] = assay: Antiandrogenic activity in human PC3 cells expressing androgen receptor H874Y mutant assessed as inhibition of DHT-induced ARE-dependent transactivation at 1 uM after 24 hrs by luciferase reporter gene assay; format: cell-based; how it was run: as §1
PC-3 [5] = assay: Activity in human PC3 cells expressing androgen receptor H874Y mutant assessed as ARE-dependent transactivation at 0.1 uM after 24 hrs by luciferase reporter gene assay in absence of DHT; format: cell-based; how it was run: as §1
[6] = target: T2, Androgen receptor (Homo sapiens) (UniProt P10275); assay: Antiandrogenic activity in human PC3 cells expressing wild-type androgen receptor assessed as inhibition of DHT-induced ARE-dependent transactivation at 1 uM after 24 hrs by luciferase reporter gene assay; format: cell-based; details: PC-3; how it was run: as §1
T2 sequence (whole entry): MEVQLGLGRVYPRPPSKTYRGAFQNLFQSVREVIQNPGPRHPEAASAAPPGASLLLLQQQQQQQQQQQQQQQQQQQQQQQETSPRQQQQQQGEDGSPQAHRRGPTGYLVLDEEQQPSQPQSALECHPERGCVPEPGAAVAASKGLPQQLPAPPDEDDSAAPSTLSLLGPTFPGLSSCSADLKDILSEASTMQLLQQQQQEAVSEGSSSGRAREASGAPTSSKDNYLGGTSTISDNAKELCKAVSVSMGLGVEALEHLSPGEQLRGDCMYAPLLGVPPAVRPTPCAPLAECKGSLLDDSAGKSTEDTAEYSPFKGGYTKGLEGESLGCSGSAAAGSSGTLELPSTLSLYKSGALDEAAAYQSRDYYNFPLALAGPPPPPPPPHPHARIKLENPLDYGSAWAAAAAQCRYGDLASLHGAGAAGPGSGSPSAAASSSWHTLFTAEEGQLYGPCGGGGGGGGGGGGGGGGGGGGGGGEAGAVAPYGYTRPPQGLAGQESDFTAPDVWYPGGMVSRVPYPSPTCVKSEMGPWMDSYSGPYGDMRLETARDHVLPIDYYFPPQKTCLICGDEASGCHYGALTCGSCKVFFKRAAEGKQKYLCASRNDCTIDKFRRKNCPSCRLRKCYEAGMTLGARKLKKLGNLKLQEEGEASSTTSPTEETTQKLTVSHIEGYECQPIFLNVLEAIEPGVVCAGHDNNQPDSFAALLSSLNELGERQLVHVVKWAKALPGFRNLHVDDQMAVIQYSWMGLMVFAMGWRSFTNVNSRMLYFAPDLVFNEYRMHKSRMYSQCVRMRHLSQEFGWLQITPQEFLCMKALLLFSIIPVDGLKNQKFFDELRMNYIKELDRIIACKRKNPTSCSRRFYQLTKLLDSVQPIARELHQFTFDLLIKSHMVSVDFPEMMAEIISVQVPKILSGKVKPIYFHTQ

Activity [1]: Dose-dependent effect
Activity [6]: Active
Structure (SMILES): COc1cc(/C=C(\C(=O)/C=C/C2=C(C)CCCC2(C)C)C(=O)/C=C/c2ccc(O)c(OC)c2)ccc1O
Activity (PC-3 [2]): inactive
IC50 [3]: 1.6 µM
Activity (PC-3 [4]): Active
Activity (PC-3 [5]): inactive

From ChEMBL document CHEMBL1153534, “Design and synthesis of androgen receptor antagonists with bulky side chains for overcoming antiandrogen resistance” (J Med Chem, 2009)
